Experimental findings from ChEMBL document CHEMBL2150901, “Synthesis and biological activity of tricyclic cycloalkylimidazo-, pyrimido- and diazepinopurinediones” (Eur J Med Chem, 2011) are described below.

Series [1] has as its target T1, Adenosine receptor A2a (Rattus norvegicus, UniProt P30543). The experiment in a line: Displacement of [3H]MSX-2 from adenosine A2A receptor in rat brain striatal membrane. It counts as cell membranes. For orientation: Displacement assays read how much labelled ligand stays bound in the presence of the test substance.
The test system of series [2] is Mus musculus. Briefly: Anticonvulsant activity in F1 albino mouse assessed as protection against maximal electroshock-induced seizures at 300 mg/kg, ip after 0.25 hrs. It counts as functional, organism-based. Further details: dose 300 mg/kg. Summed up: (§1)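 Male albino F-1 mice (18–25 g), groups of 1–5 (rotorod 2–8). Compound given ip as a suspension in 0.5% methylcellulose at 30, 100 and 300 mg/kg. Seizures by maximal electroshock or subcutaneous pentylenetetrazole; neurotoxicity by rotorod. Read at 0.5 and 4 h, with some at 0.25, 1 and 2 h. Value is the minimum active dose, with protected (or toxic)/tested animals.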

The test system of series [3] is Mus musculus. Briefly: Anticonvulsant activity in F1 albino mouse assessed as protection against maximal electroshock-induced seizures at 300 mg/kg, ip after 1 hr. Further details: dose 300 mg/kg. It counts as functional, organism-based. In short, it runs like this:
as §1
(In the maximal electroshock model the usual endpoint is tonic extension of the hind limbs.)

The test system of series [4] is Mus musculus. Briefly: Anticonvulsant activity in F1 albino mouse assessed as protection against subcutaneous pentylenetetrazole-induced seizures at 300 mg/kg, ip after 0.25 hrs. It counts as functional, organism-based. Details: dose 300 mg/kg. In short, it runs like this:
as §1

The species named for the next series is Rattus norvegicus. Briefly: Selectivity ratio of Ki for adenosine A1 receptor in rat brain cortical membrane to Ki for adenosine A2A receptor in rat brain striatal membrane. It counts as cell membranes. In short, it runs like this:
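Ki ratios from radioligand competition binding. Rat A1 used brain cortical membranes and rat A2A used brain striatal membranes. Human A1 and A2A used membranes of CHO cells expressing the receptors. A1 radioligand [³H]CCPA; A2A radioligand [³H]MSX-2. Potent compounds were tested at 6–7 concentrations spanning 3 orders of magnitude.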

Series [5] deals with Mus musculus. Briefly: Neurotoxicity in F1 albino mouse assessed as minimal motor impairment at 300 mg/kg, ip after 4 hrs by rotorod test. Type of series: toxicity, organism-based. Further details: dose 300 mg/kg, route intraperitoneal. As to conditions: in vivo. In short, it runs like this:
as §1

Series [6] concerns Mus musculus. The experiment in a line: Toxicity in F1 albino mouse assessed as mortality following clonic seizures at 300 mg/kg, ip after 0.5 hrs. Type of series: organism-based. Further details: dose 300 mg/kg, route intraperitoneal. Conditions: in vivo. Summed up:
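Male albino F-1 mice (18–25 g) were dosed i.p. with a suspension in 0.5% methylcellulose in water at 30, 100 and 300 mg/kg. Screening used MES, subcutaneous pentylenetetrazole (ScMet) and rotorod tests, with 1–5 mice per seizure test.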

Series [7] concerns Mus musculus. Briefly: Neurotoxicity in F1 albino mouse assessed as minimal motor impairment at 300 mg/kg, ip after 0.5 hrs by rotorod test. As to conditions: in vivo. Details: dose 300 mg/kg, route intraperitoneal. Type of series: toxicity, organism-based. Summed up:
as §1
A general note: Falling from the rotarod earlier than controls is read as motor impairment.

Series [8] concerns Mus musculus. Briefly: Neurotoxicity in F1 albino mouse assessed as minimal motor impairment at 300 mg/kg, ip after 1 hr by rotorod test. It counts as toxicity, organism-based. Further details: dose 300 mg/kg, route intraperitoneal. As to conditions: in vivo. Summed up:
as §1

The target in series [9] is T2, Adenosine receptor A1 (Rattus norvegicus, UniProt P25099).
T2 sequence (P25099 whole entry): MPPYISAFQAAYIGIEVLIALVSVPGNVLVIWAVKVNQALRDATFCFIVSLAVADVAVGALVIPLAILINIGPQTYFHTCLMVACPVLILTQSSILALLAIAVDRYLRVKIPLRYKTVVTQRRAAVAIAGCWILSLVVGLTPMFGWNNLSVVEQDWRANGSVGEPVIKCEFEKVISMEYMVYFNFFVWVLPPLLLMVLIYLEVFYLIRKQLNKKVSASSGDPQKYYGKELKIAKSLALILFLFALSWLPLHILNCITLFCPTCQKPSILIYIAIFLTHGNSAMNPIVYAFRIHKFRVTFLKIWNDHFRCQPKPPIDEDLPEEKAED
The experiment in a line: Displacement of [3H]CCPA from adenosine A1 receptor in rat brain cortical membrane. It counts as cell membranes.

Series [10] concerns Mus musculus. The experiment in a line: Anticonvulsant activity in F1 albino mouse assessed as protection against subcutaneous pentylenetetrazole-induced seizures at 300 mg/kg, ip after 4 hrs. It counts as functional, organism-based. Details: dose 300 mg/kg. In short, it runs like this: as §1
Series [11] deals with Mus musculus. Briefly: Neurotoxicity in F1 albino mouse assessed as minimal motor impairment at 300 mg/kg, ip after 0.25 hrs by rotorod test. Conditions: in vivo. Further details: dose 300 mg/kg, route intraperitoneal. Type of series: toxicity, organism-based. Summed up: as §1
Series [12] deals with Mus musculus. The experiment in a line: Anticonvulsant activity in F1 albino mouse assessed as protection against maximal electroshock-induced seizures at 300 mg/kg, ip after 0.5 hrs. It counts as functional, organism-based. Further details: dose 300 mg/kg. Summed up: as §1
Series [13] relates to Mus musculus. Briefly: Anticonvulsant activity in F1 albino mouse assessed as protection against subcutaneous pentylenetetrazole-induced seizures at 300 mg/kg, ip after 1 hr. It counts as functional, organism-based. Further details: dose 300 mg/kg. In short, it runs like this: as §1
The test system of series [14] is Mus musculus. The experiment in a line: Anticonvulsant activity in F1 albino mouse assessed as protection against maximal electroshock-induced seizures at 300 mg/kg, ip after 4 hrs. It counts as functional, organism-based. Further details: dose 300 mg/kg. In short, it runs like this:
as §1

Series [15] deals with T2, Adenosine receptor A1. The experiment in a line: Displacement of [3H]CPX from adenosine A1 receptor in rat brain cortical membrane. It counts as cell membranes.
In a further series the target is T3, Adenosine receptor A2b (Homo sapiens, UniProt P29275).
T3 sequence (P29275 whole entry): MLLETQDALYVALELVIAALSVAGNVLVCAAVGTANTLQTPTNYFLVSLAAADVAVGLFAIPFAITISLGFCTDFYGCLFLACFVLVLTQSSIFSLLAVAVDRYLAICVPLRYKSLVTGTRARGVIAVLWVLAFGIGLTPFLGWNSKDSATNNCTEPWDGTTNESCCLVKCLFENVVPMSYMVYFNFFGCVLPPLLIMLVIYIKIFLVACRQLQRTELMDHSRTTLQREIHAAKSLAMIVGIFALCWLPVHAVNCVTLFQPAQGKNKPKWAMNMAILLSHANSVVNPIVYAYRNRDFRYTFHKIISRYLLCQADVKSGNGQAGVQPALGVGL
Briefly: Displacement of [3H]MRS-1754 from human recombinant adenosine A2B receptor expressed in HEK293 cells. Type of series: cell-based.

The target in another series is T4, Adenosine receptor A3 (Homo sapiens, UniProt P0DMS8).
T4 sequence (P0DMS8 whole entry): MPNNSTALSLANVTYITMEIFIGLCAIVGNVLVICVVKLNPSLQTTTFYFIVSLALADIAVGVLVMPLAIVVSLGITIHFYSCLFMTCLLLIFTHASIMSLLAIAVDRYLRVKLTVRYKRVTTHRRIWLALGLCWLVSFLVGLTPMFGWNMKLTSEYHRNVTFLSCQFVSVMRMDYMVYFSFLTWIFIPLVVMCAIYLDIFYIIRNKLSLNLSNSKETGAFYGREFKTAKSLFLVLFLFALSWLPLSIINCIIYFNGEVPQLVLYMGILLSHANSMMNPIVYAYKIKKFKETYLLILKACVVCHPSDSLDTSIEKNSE
Briefly: Displacement of [125I]AB-MECA from human adenosine A3 receptor expressed in HEK293 cells. Type of series: cell-based.

Series [16] concerns the target T1, Adenosine receptor A2a. The experiment in a line: Displacement of [125I]ZM241385 from adenosine A2A receptor in rat brain striatum membrane. It counts as cell membranes.

Calls of active or inactive are those of the source. The rule behind the calls is not given here.

In general, Ki refers to the dissociation constant of the complex between target and ligand, obtained from inhibition or displacement.

T1 sequence (P30543 whole entry): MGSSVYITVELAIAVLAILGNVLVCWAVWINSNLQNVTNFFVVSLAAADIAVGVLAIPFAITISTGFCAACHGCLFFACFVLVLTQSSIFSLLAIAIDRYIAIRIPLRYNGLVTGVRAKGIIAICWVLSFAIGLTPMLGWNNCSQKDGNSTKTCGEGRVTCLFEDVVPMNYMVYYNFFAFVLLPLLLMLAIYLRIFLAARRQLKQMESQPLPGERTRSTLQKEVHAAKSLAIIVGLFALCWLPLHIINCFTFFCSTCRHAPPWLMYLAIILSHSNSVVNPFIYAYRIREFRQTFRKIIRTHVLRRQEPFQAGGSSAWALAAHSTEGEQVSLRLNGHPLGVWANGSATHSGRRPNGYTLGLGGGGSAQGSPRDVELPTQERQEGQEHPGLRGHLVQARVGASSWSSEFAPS

In the case of `Cn1c(=O)c2c(nc3n2CCCN3C2CCCC2)n(C)c1=O`, the Ki was determined as 1000 nM at Adenosine receptor A2a [1] and 5310 nM at Adenosine receptor A1 [9]. In addition, the outcome with Mus musculus [2], in the series on Mus musculus [3], in the series on Mus musculus [4], in the series with Mus musculus [10], in the series with Mus musculus [12] and with Mus musculus [14] was inactive. The Ratio Ki in the series filed under Rattus norvegicus amounted to 5. Moreover, the Activity entry is “Non-toxic” with Mus musculus [5]; “Toxic” in the series on Mus musculus [6]; “Non-toxic” in the series with Mus musculus [7]; “Non-toxic” in the series on Mus musculus [8]; “Non-toxic” with Mus musculus [11]. In addition, the result in the series on Mus musculus [13] was Active.
With `CCCn1c(=O)c2[nH]c(C3C4CC5OC(=O)C3C5C4)nc2n(CCC)c1=O` (centres undefined), the Ki at Adenosine receptor A1 [15] was 0.3 nM; at Adenosine receptor A2b, 1540 nM; on Adenosine receptor A3 it was > 10000 nM; on Adenosine receptor A2a [16], 269 nM.
